Experimental data reported in ChEMBL document CHEMBL4364260, “Discovery of Ziresovir as a Potent, Selective, and Orally Bioavailable Respiratory Syncytial Virus Fusion Protein Inhibitor” (J Med Chem, 2019).

What was measured:
[1] = Cytotoxicity against human Hep2 cells assessed as reduction in cell viability after 5 days by CCK-8 assay; type: cell-based; settings: HEp-2 cells
Summary of the method: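 Uninfected HEp-2 cells (6000/well) were incubated 5 days with serially diluted compound. Viability was read by CCK-8, and CC50 is the concentration toxic to 50% of cells.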

[2] = Antiviral activity against Human respiratory syncytial virus A strain Long infected in human Hep2 cells assessed as reduction in virus induced cytopathic effect in presence of 10% FBS after 5 days by CCK-8 assay; type: functional, cell-based; settings: HEp-2, 120 h
Summary of the method: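 HEp-2 cells seeded at 6000/well and infected the next day at MOI 0.02, a dose that gives about 90% CPE by day 5. Serial compound dilutions were present throughout, in standard medium with 10% FBS. Viability was read by CCK-8 at day 5, and EC50 is the concentration that cuts CPE by 50%.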

[3] = Therapeutic index, ratio of CC50 of human Hep2 cells to EC50 for antiviral activity against human respiratory syncytial virus long strain infected in human Hep2 cells after 5 days by CCK-8 assay; type: toxicity, cell-based; settings: HEp-2 cells, read-out: Ratio CC50/EC50
Summary of the method: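 TI is CC50 over EC50. CC50 comes from uninfected HEp-2 cells; EC50 from 50% reduction of RSV Long CPE in HEp-2 cells (MOI 0.02, 5 days). Both were read by CCK-8 viability.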

[4] = AUC (0 to 24 hrs) in Wistar-Han rat at 10 mg/kg, po administered as single dose via gavage and measured up to 24 hrs by LC/MS/MS analysis; type: ADME, organism-based; set-up: dose 10 mg/kg, time < 24 hr, route oral; settings: in vivo
Summary of the method: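 Single-dose PK in male Wistar-Han rats at 2 mg/kg iv or 10 mg/kg po, as a solution in 5% DMSO, 40% PEG400 and 55% 0.9% sodium chloride.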

[5] = Plasma clearance in Wistar-Han rat at 2 mg/kg, iv or 10 mg/kg, po administered as single dose via gavage and measured up to 24 hrs by LC/MS/MS analysis; type: ADME, organism-based
Summary of the method: (§1)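 Male Wistar-Han rats, single dose, 2 mg/kg iv and 10 mg/kg po, run by standard procedures.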

[6] = Half-life in Wistar-Han rat at 2 mg/kg, iv administered as single dose and measured up to 24 hrs by LC/MS/MS analysis; type: ADME, organism-based; settings: in vivo; summary of the method: as §1
[7] = Volume of distribution at steady state in Wistar-Han rat at 2 mg/kg, iv or 10 mg/kg, po administered as single dose via gavage and measured up to 24 hrs by LC/MS/MS analysis; type: ADME, organism-based; settings: in vivo, read-out: Vdss; summary of the method: as §1
[8] = Oral bioavailability in Wistar-Han rat at 10 mg/kg administered as single dose via gavage and measured up to 24 hrs by LC/MS/MS analysis; type: ADME, organism-based; settings: in vivo; summary of the method: as §1

AUC(0-t) at 24 h [4]	clearance [5]	half-life [6]	Vd [7]	bioavailability [8]	Compound	CC50 at 120 h [1]	EC50 [2]	selectivity ratio at 120 h [3]
–	–	–	–	–	Cc1ccc2nc(N3CCS(=O)(=O)c4ccccc4C3)nc(NCC3(N)CCC3)c2c1	21000 nM	100 nM	210
–	–	–	–	–	NC1(CNc2cc(N3CCS(=O)(=O)c4ccccc4C3)nc3ccncc23)COC1	99000 nM	12 nM	8250
–	–	–	–	–	Cc1ccc2c(c1)S(=O)(=O)CCN(c1cc(NCC3(N)COC3)c3ccccc3n1)C2	95000 nM	74 nM	1280
–	–	–	–	–	Cc1ccc2nc(N3CCS(=O)(=O)c4cc(F)ccc4C3)cc(NCC3(N)COC3)c2c1	79000 nM	10 nM	7900
–	–	–	–	–	COc1ccc2c(c1)S(=O)(=O)CCN(c1cc(NCC3(N)COC3)c3cc(C)ccc3n1)C2	92000 nM	1 nM	92000
–	–	–	–	–	Cc1ccc2nc(N3CCS(=O)(=O)c4ccccc4C3)nc(NCC3(N)CC3)c2c1	13000 nM	4 nM	3250
–	–	–	–	–	Cc1ccc2nc(N3CCS(=O)(=O)c4cc(Cl)ccc4C3)cc(NCC3(N)COC3)c2c1	15000 nM	27 nM	560
–	–	–	–	–	CC(C)(O)c1ccc2nc(N3CCS(=O)(=O)c4ccccc4C3)cc(NCC3(N)COC3)c2c1	> 100000 nM	> 100000 nM	< 1
–	–	–	–	–	NC1(CNc2nc(N3CCS(=O)(=O)c4ccccc4C3)nc3ccccc23)COC1	> 100000 nM	20 nM	> 5000
–	–	–	–	–	Cc1cc2c(NCC3(N)COC3)cc(N3CCS(=O)(=O)c4ccccc4C3)nc2c(F)c1F	53000 nM	510 nM	104
–	–	–	–	–	Cc1ccc2nc(N3CCS(=O)(=O)c4c(F)cccc4C3)cc(NCC3(N)COC3)c2c1	35000 nM	3 nM	11700
–	–	–	–	–	Cc1ccc2cc(N3CCS(=O)(=O)c4ccccc4C3)nc(NCC3(N)COC3)c2c1	81000 nM	220 nM	370
–	–	–	–	–	COc1ccc2c(c1)S(=O)(=O)CCN(c1cc(NCC3(N)COC3)c3ccccc3n1)C2	> 100000 nM	8 nM	> 12500
–	–	–	–	–	NC1(CNc2cc(N3CCS(=O)(=O)c4ccccc4C3)nc3ccc(CO)cc23)COC1	> 100000 nM	2 nM	> 50000
442 ng·h/mL	51 mL/min/kg	1.7 h	4.1 L/kg	13%	Cc1ccc2nc(N3CCS(=O)(=O)c4ccccc4C3)cc(NCC3(N)COC3)c2c1	> 100000 nM	2 nM	> 50000
–	–	–	–	–	Cc1ccc2c(c1)S(=O)(=O)CCN(c1cc(NCC3(N)COC3)c3cc(C)ccc3n1)C2	91000 nM	5 nM	18200
–	–	–	–	–	NC1(CNc2cc(N3CCS(=O)(=O)c4ccccc4C3)nc3ccc(Cl)cc23)COC1	87000 nM	34 nM	2560
–	–	–	–	–	Cc1cc2c(NCC3(N)COC3)cc(N3CCS(=O)(=O)c4ccccc4C3)nc2cc1F	64000 nM	21 nM	3050
–	–	–	–	–	COc1ccc2c(c1)CN(c1cc(NCC3(N)COC3)c3cc(C)ccc3n1)CCS2(=O)=O	90000 nM	3 nM	30000
–	–	–	–	–	Cc1ccc2nc(N3CCS(=O)(=O)c4ccccc4C3)nc(NCC(C)(C)N)c2c1	20000 nM	16 nM	1250
–	–	–	–	–	Cc1ccc2nc(N3CCS(=O)(=O)c4ccc(F)cc4C3)cc(NCC3(N)COC3)c2c1	93000 nM	72 nM	1290
–	–	–	–	–	Cc1ccc2nc(N3CCS(=O)(=O)c4ccccc4C3)cc(NCC3(N)COC3)c2c1F	93000 nM	23 nM	4040
–	–	–	–	–	COc1cccc2c1S(=O)(=O)CCN(c1cc(NCC3(N)COC3)c3cc(C)ccc3n1)C2	> 100000 nM	350 nM	> 286
–	–	–	–	–	NC1(CNc2cc(N3CCS(=O)(=O)c4ccccc4C3)cc3ccccc23)COC1	71000 nM	> 31600 nM	< 2
–	–	–	–	–	Cc1ccc2nc(N3CCS(=O)(=O)c4ccc(O)cc4C3)cc(NCC3(N)COC3)c2c1	> 100000 nM	0.8 nM	> 125000
